Converted amounts (≈) assume the structure as drawn.
Key:
[1] = tested on: Lepidium sativum; assay: In vitro root inhibition activity measured using seedlings of Lepidium sativum, and relative potency expressed with respect to streptonigrin.; format: functional
Outline: (§1)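 Cress (L. sativum) seeds soaked in water 15–20 min, germinated on 0.6% agar at 27 °C in the dark for 24 h until radicles were ca. 1 cm. DMSO solutions (2000–40 μg/mL stocks, 200 μL per 20 mL agar) were set in 0.6% agar; DMSO-only controls. Eight seedlings per plate, 24 h at 27 °C in the dark. New root growth measured, duplicate runs (16 seedlings). %I = 1 − (T/C) × 100; probit analysis and linear regression gave I50.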

[2] = tested on: Bacillus subtilis; assay: In vitro antibacterial activity measured against Bacillus subtilis and relative potency expressed with respect to streptonigrin.; format: functional
Outline: (§2)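 Agar disc-diffusion plates seeded with B. subtilis spores, six discs per plate, incubated at 37 °C for 20 h. Zones of inhibition measured and averaged over four replicates. Zone diameter varied linearly with log concentration. Slopes were fitted by regression, with standard errors of the slope calculated.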

[3] = tested on: Bacillus subtilis; assay: In vitro antibacterial activity against Bacillus subtilis; format: functional
[4] = tested on: Lepidium sativum; assay: In vitro root inhibition activity using seedlings of Lepidium sativum; format: functional, organism-based; outline: as §1
[5] = tested on: Bacillus subtilis; assay: Antibacterial activity against Bacillus subtilis and values were expressed as standard error for slope; format: functional; outline: as §2

Row | SMILES | MIC [3] | Relative potency [1] | Relative potency [2] | I50 [4] | Slope [5]
1 | COC1=C(N)C(=O)c2nc(-c3nc(C(=O)O)c(C)cc3N)ccc2C1=O | 0.25 µM (≈ 0.0886 µg/mL) | 2.3 | 5.48 | 5.5 nM ml-1 | 4.75
2 | COC1=C(N)C(=O)c2c(ccnc2-c2ccc([N+](=O)[O-])cc2)C1=O | – | 1.34 | – | 9.41 nM ml-1 | –
3 | COC1=C(N)C(=O)c2c(ccnc2Cc2ccccc2)C1=O | 16 µM (≈ 4.71 µg/mL) | 0.92 | 0.09 | 13.7 nM ml-1 | 11.31
4 | COC1=C(N)C(=O)c2nc(-c3ccccn3)ccc2C1=O | 14.1 µM (≈ 3.97 µg/mL) | 1.37 | 0.1 | 9.18 nM ml-1 | 10.23
5 | COC1=C(N)C(=O)c2c(ccnc2-c2ccccc2N)C1=O | 17.2 µM (≈ 5.08 µg/mL) | 0.19 | 0.08 | 65 nM ml-1 | 9.2
6 | COC1=C(N)C(=O)c2c(ccnc2-c2ccccc2)C1=O | 27.2 µM (≈ 7.62 µg/mL) | 1.12 | 0.05 | 11.25 nM ml-1 | 14.78
7 | COC1=C(N)C(=O)c2nc(-c3nc(C(=O)O)c(C)c(-c4ccc(OC)c(OC)c4O)c3N)ccc2C1=O [STREPTONIGRIN] | 1.37 µM (≈ 0.694 µg/mL) | 1 | 1 | 12.65 nM ml-1 | 5.51
8 | COC1=C(N)C(=O)c2c(ccnc2-c2ccc(N)cc2)C1=O | 35.8 µM (≈ 10.6 µg/mL) | 0.82 | 0.04 | 15.49 nM ml-1 | 12.64

Further lines, with some results ahead:

Row | MIC [3] | SMILES | Relative potency [1] | Relative potency [2] | I50 [4] | Slope [5]
9 | 6.76 µM (≈ 2.62 µg/mL) | C/N=C1\C(=O)c2ccnc(-c3ccccc3[N+](=O)[O-])c2C(O)=C1Br | 1.3 | 0.2 | 10 nM ml-1 | 5.21
10 | 5.2 µM (≈ 1.69 µg/mL) | COC1=C(N)C(=O)c2c(ccnc2-c2cccc([N+](=O)[O-])c2)C1=O | 1.96 | 0.26 | 6.43 nM ml-1 | 4.93
11 | 16 µM (≈ 5.72 µg/mL) | C/N=C1\C(=O)c2ccnc(Cc3ccccc3)c2C(O)=C1Br | 0.42 | 0.09 | 30.05 nM ml-1 | 11.31
12 | 39.3 µM (≈ 11.1 µg/mL) | COC1=C(N)C(=O)c2c(ccnc2-c2ccccn2)C1=O | 0.99 | 0.03 | 12.7 nM ml-1 | 12.37
13 | 33.4 µM (≈ 9.86 µg/mL) | COC1=C(N)C(=O)c2c(ccnc2-c2cccc(N)c2)C1=O | 0.57 | 0.04 | 22.37 nM ml-1 | 11.7
14 | 9 µM (≈ 2.93 µg/mL) | COC1=C(N)C(=O)c2c(ccnc2-c2ccccc2[N+](=O)[O-])C1=O | 2.09 | 0.15 | 6.03 nM ml-1 | 10.3
